ChEMBL document CHEMBL4680097 (J Med Chem, 2016)
Calls of active or inactive are those of the source. The rule behind the calls is not given here.

Key:
[1] = test system: HCT-116; assay: Growth inhibition of human HCT-116 cells incubated for 96 hrs by MTS assay; format: functional
[2] = test system: Panel NCI-60 (60 carcinoma cell lines); assay: Growth inhibition of human NCI-60 cells assessed as cell growth at 10 uM; format: functional; settings: read-out: Activity
Procedure, shortened: (§1)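 NCI-60 human tumour cell line panel; initial single-dose screen at 10 μM, growth inhibition reported per cell line.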

[3] = target: T1, Histone deacetylase (Homo sapiens) (UniProt Q13547+O15379+Q9UBN7+Q92769+Q9UQL6+Q8WUI4+Q9BY41+Q96DB2+P56524+Q9UKV0+Q969S8); assay: Inhibition of HDAC in human HCT-116 cells assessed increase in global histone H3 lysine 9 acetylation at 100 nM incubated for 24 hrs by Western blot analysis; format: cell-based
Procedure, shortened: (§2)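 HCT116 cells exposed 24 h at 10 nM, 100 nM or 1 μM; global histone H3 lysine 9 acetylation detected by Western blot.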

[4] = test system: Panel NCI-60 (60 carcinoma cell lines); assay: Growth inhibition of human NCI-60 cells at 10 uM; format: functional; settings: read-out: GI; procedure, shortened: as §1
[5] = target: T2, Histone deacetylase 2 (Homo sapiens, UniProt Q92769); assay: Inhibition of recombinant HDAC2 (unknown origin)incubated for 15 mins before substrate addition and measured after 30 to 45 mins by HDAC-Glo substrate
T2 sequence (Q92769 whole entry, canonical isoform): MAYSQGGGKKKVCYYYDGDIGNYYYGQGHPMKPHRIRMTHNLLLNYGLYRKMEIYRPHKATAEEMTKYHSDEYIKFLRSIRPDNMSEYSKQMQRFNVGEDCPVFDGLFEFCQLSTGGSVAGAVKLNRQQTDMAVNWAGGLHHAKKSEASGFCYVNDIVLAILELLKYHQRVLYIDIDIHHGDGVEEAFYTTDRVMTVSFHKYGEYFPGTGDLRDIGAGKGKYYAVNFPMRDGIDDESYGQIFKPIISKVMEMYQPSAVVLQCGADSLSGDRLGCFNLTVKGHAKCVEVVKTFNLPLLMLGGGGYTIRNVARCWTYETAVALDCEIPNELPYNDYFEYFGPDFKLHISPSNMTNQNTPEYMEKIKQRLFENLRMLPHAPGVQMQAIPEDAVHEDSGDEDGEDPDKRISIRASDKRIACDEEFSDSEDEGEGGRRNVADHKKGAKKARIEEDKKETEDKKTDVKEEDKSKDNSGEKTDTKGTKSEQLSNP
Procedure, shortened: (§3)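 HDAC isoforms captured from HeLa cell lysate with plate-bound isoform-specific antibodies (lysate 100 µg/mL for HDAC1/2, 1 mg/mL for HDAC3/6); inhibitor in DMSO preincubated 15 min at room temperature, then HDAC-Glo substrate/developer 30–45 min; luminescence, background-corrected against no-antibody wells; % activity vs DMSO control; at least two independent trials, mean ± standard error. Concentrations are final.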

[6] = species: Homo sapiens; assay: Selectivity index, ratio of IC50 for recombinant HDAC6 (unknown origin) to IC50 for recombinant HDAC3 (unknown origin)
[7] = target: T2, Histone deacetylase 2; assay: Inhibition of recombinant HDAC2 (unknown origin) at 250 nM incubated for 15 mins before substrate addition and measured after 30 to 45 mins by HDAC-Glo substrate; procedure, shortened: as §3
[8] = target: T3, Histone deacetylase 1 (Homo sapiens, UniProt Q13547); assay: Inhibition of recombinant HDAC1 (unknown origin) incubated for 15 mins before substrate addition and measured after 30 to 45 mins by HDAC-Glo substrate; procedure, shortened: as §3
T3 sequence (Q13547 whole entry): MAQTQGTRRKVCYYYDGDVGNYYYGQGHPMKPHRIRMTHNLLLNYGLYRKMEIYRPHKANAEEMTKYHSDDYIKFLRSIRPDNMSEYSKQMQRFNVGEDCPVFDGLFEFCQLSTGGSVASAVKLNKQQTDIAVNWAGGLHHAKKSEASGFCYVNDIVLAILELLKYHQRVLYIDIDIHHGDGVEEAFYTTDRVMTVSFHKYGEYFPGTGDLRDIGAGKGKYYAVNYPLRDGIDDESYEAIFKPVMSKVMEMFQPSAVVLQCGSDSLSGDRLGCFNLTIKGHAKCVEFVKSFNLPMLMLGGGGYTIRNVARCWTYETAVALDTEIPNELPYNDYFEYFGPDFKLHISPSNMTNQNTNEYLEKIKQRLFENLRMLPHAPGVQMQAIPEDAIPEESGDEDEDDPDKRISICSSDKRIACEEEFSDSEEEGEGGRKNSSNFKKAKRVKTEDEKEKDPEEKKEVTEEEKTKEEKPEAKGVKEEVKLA

[9] = target: T1, Histone deacetylase (Homo sapiens); assay: Inhibition of HDAC in human HCT-116 cells assessed increase in global histone H3 lysine 9 acetylation at 10 nM incubated for 24 hrs by Western blot analysis; format: cell-based; procedure, shortened: as §2
[10] = species: Homo sapiens; assay: Selectivity index, ratio of IC50 for recombinant HDAC6 (unknown origin) to IC50 for recombinant HDAC2 (unknown origin)
[11] = target: T4, Histone deacetylase 3 (Homo sapiens, UniProt O15379); assay: Inhibition of recombinant HDAC3 (unknown origin)incubated for 15 mins before substrate addition and measured after 30 to 45 mins by HDAC-Glo substrate; procedure, shortened: as §3
T4 sequence (O15379 whole entry): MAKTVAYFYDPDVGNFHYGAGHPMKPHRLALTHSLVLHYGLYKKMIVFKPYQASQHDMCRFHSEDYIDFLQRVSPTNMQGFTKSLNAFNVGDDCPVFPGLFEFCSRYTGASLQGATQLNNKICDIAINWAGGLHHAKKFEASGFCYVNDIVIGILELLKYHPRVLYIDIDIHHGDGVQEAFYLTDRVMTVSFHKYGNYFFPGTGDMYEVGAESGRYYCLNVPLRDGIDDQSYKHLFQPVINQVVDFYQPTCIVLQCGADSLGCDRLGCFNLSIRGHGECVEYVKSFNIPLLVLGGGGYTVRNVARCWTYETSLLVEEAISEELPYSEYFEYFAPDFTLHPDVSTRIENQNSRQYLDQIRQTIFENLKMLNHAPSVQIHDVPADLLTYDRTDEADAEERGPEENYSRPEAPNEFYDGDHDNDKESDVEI

[12] = target: T3, Histone deacetylase 1; assay: Inhibition of recombinant HDAC1 (unknown origin) at 250 nM incubated for 15 mins before substrate addition and measured after 30 to 45 mins by HDAC-Glo substrate; procedure, shortened: as §3
[13] = species: Homo sapiens; assay: Selectivity index, ratio of IC50 for recombinant HDAC6 (unknown origin) to IC50 for recombinant HDAC1 (unknown origin)
[14] = target: T4, Histone deacetylase 3; assay: Inhibition of recombinant HDAC3 (unknown origin) at 250 nM incubated for 15 mins before substrate addition and measured after 30 to 45 mins by HDAC-Glo substrate; procedure, shortened: as §3
[15] = target: T2, Histone deacetylase 2; assay: Inhibition of recombinant HDAC2 (unknown origin) at 1 uM incubated for 15 mins before substrate addition and measured after 30 to 45 mins by HDAC-Glo substrate; procedure, shortened: as §3
[16] = target: T4, Histone deacetylase 3; assay: Inhibition of recombinant HDAC3 (unknown origin) at 1 uM incubated for 15 mins before substrate addition and measured after 30 to 45 mins by HDAC-Glo substrate; procedure, shortened: as §3
[17] = target: T3, Histone deacetylase 1; assay: Inhibition of recombinant HDAC1 (unknown origin) at 1 uM incubated for 15 mins before substrate addition and measured after 30 to 45 mins by HDAC-Glo substrate; procedure, shortened: as §3
[18] = target: T2, Histone deacetylase 2; assay: Inhibition of recombinant HDAC2 (unknown origin) at 2 uM incubated for 15 mins before substrate addition and measured after 30 to 45 mins by HDAC-Glo substrate; procedure, shortened: as §3
[19] = target: T4, Histone deacetylase 3; assay: Inhibition of recombinant HDAC3 (unknown origin) at 2 uM incubated for 15 mins before substrate addition and measured after 30 to 45 mins by HDAC-Glo substrate; procedure, shortened: as §3
[20] = target: T3, Histone deacetylase 1; assay: Inhibition of recombinant HDAC1 (unknown origin) at 2 uM incubated for 15 mins before substrate addition and measured after 30 to 45 mins by HDAC-Glo substrate; procedure, shortened: as §3

Row | SMILES | GI50 [1] | growth at 10 µM [2] | inhibition [3] | inhibition of growth at 10 µM [4] | inhibition [7] | Increase in histone H3K9 acetylation (qualitative call) [9] | inhibition [12] | inhibition [14] | other results
1 | CCCCCCCC(=O)SCC/C=C/[C@@H]1CC(=O)NCc2cccc(n2)CN(C)CC(=O)N[C@@H](C(C)C)C(=O)O1 | 800 nM | 40.8% | Active | 60% |  |  |  |  | 
2 | CCCCCCCC(=O)SCC/C=C/[C@@H]1CC(=O)NCc2cccc(n2)-c2cccc(n2)C(=O)N[C@@H](C(C)C)C(=O)O1 | 75 nM | -16.2% |  |  | Active | Active | Active | Active | IC50 [5]: 28 nM; Ratio IC50 [6]: 481; IC50 [8]: 21 nM; Ratio IC50 [10]: 464; IC50 [11]: 27 nM; Ratio IC50 [13]: 619
3 | CCCCCCCC(=O)SCC/C=C/[C@@H]1CC(=O)NCc2cccc(n2)CN(Cc2ccc(OC)cc2)CC(=O)N[C@@H](C(C)C)C(=O)O1 | 4250 nM | 5.41% |  |  | inactive | Active | inactive | inactive | 
4 | CCCCCCCC(=O)SCC/C=C/[C@@H]1CC(=O)NCc2cccc(n2)CN(Cc2ccc(C(F)(F)F)cc2)CC(=O)N[C@@H](C(C)C)C(=O)O1 | 3200 nM | 0.43% |  |  |  | Active |  |  | inhibition [15]: inactive; inhibition [16]: inactive; inhibition [17]: inactive
5 | CCCCCCCC(=O)SCC/C=C/[C@@H]1CC(=O)NCc2cccc(n2)CN(Cc2cccc3ccccc23)CC(=O)N[C@@H](C(C)C)C(=O)O1 | > 5000 nM | 34.9% | inactive |  |  |  |  |  | inhibition [18]: Active; inhibition [19]: Active; inhibition [20]: Active
6 | CCCCCCCC(=O)SCC/C=C/[C@@H]1CC(=O)NCc2nc(cs2)C2=N[C@@](C)(CS2)C(=O)N[C@@H](C(C)C)C(=O)O1 [LARGAZOLE] | 65 nM |  |  | 60% |  | Active |  |  | IC50 [5]: 64 nM; IC50 [8]: 61 nM
7 | CCCCCCCC(=O)SCC/C=C/[C@@H]1CC(=O)NCc2cccc(n2)CN(Cc2ccc(Cl)cc2)CC(=O)N[C@@H](C(C)C)C(=O)O1 | 2670 nM | 1.42% |  |  | inactive | Active | inactive | inactive | 
8 | CCCCCCCC(=O)SCC/C=C/[C@@H]1CC(=O)NCc2cccc(n2)CN(Cc2ccccc2)CC(=O)N[C@@H](C(C)C)C(=O)O1 | > 5000 nM | -4.39% |  |  | inactive | Active | inactive | inactive | 
9 | CCCCCCCC(=O)SCC/C=C/[C@@H]1CC(=O)NCCOCCOCC(=O)N[C@@H](C(C)C)C(=O)O1 | 750 nM | 38.6% | Active | 60% |  |  |  |  | inhibition [18]: Active; inhibition [19]: Active; inhibition [20]: Active
